# Reference: ChEMBL document CHEMBL5303300, “EUbOPEN Chemogenomics Library - Multiplex” (2023)
# Values joined by “and” are separate entries in the source; they are usually repeats but may differ in a detail not shown here. Identical values can stand only once.
# Experiments:
# U2OS = experiment: Multiplex assay against U2OS; format: toxicity, cell-based; settings: human, number of replicates 2
# Outline: (§1)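 Values for tubulin, mitochondrial-mass and membrane-permeability phenotypes are per cents of cells with healthy nuclei. These cells were identified by CellPathfinder machine-learning gating of live cells that had been stained at seeding with Hoechst33342, BioTracker Green Microtubule Cytoskeleton Dye, MitoTracker Red and Annexin V Alexa Fluor 680 and imaged on a CQ1 microscope at 37°C and 5% CO2 after compound addition. The gating first set Hoechst high-intensity objects apart from normal cells, then split normal cells into healthy, pyknosed or fragmented nuclei, and pyknosed cells into mitotic or apoptotic.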
# HEK-293T = experiment: Multiplex assay against HEK293T; format: toxicity, cell-based; settings: human, number of replicates 2; outline: as §1
# [1] = 24 h, 10 µM, compound concentration 10 uM
# [2] = 48 h, 1 µM, compound concentration 1 uM
# [3] = 48 h, 10 µM, compound concentration 10 uM
# [4] = 12 h, 1 µM, compound concentration 1 uM
# [5] = 12 h, 10 µM, compound concentration 10 uM
# [6] = 24 h, 1 µM, compound concentration 1 uM
smiles,measurement,setting,value
COC(=O)c1ccc2c(c1)NC(=O)/C2=C(\Nc1ccc(-c2nccn2C)cc1)c1ccccc1,Population Healthy Nuclei (%),U2OS; [1],42% and 74%
same,Population Hoechst High Intensity Objects (%),U2OS; [1],0%
same,Population Membrane Permeable-Phenotype (%),U2OS; [1],22% and 10%
same,Population Mitochondria Different-Phenotype (%),U2OS; [1],27% and 31%
same,Population Mitotic Cells (%),U2OS; [1],41% and 31%
same,Population Normal (%),U2OS; [1],100%
same,Population Pyknosed Nuclei (%),U2OS; [1],23% and 20%
same,Population Tubulin-Different-Phenotype (%),U2OS; [1],50% and 52%
same,Population Apoptotic (%),U2OS; [2],50% and 62%
same,Population Healthy Nuclei (%),U2OS; [2],71% and 90%
same,Population Hoechst High Intensity Objects (%),U2OS; [2],0%
same,Population Membrane Permeable-Phenotype (%),U2OS; [2],5% and 2%
same,Population Mitochondria Different-Phenotype (%),U2OS; [2],3% and 0%
same,Population Mitotic Cells (%),U2OS; [2],50% and 37%
same,Population Normal (%),U2OS; [2],100%
same,Population Pyknosed Nuclei (%),U2OS; [2],9% and 5%
same,Population Tubulin-Different-Phenotype (%),U2OS; [2],58% and 86%
same,Population Apoptotic (%),U2OS; [3],93% and 88%
same,Population Healthy Nuclei (%),U2OS; [3],40% and 72%
same,Population Hoechst High Intensity Objects (%),U2OS; [3],3% and 0%
same,Population Membrane Permeable-Phenotype (%),U2OS; [3],27% and 11%
same,Population Mitochondria Different-Phenotype (%),U2OS; [3],40% and 21%
same,Population Mitotic Cells (%),U2OS; [3],6% and 11%
same,Population Normal (%),U2OS; [3],96% and 99%
same,Population Pyknosed Nuclei (%),U2OS; [3],27% and 21%
same,Population Tubulin-Different-Phenotype (%),U2OS; [3],59% and 40%
same,Population Apoptotic (%),HEK-293T; [4],50% and 35%
same,Population Fragmented Nuclei (%),HEK-293T; [4],3% and 2%
same,Population Healthy Nuclei (%),HEK-293T; [4],86%
same,Population Hoechst High Intensity Objects (%),HEK-293T; [4],4%
same,Population Membrane Permeable-Phenotype (%),HEK-293T; [4],4% and 3%
same,Population Mitochondria Different-Phenotype (%),HEK-293T; [4],20% and 17%
same,Population Mitotic Cells (%),HEK-293T; [4],49% and 64%
same,Population Normal (%),HEK-293T; [4],95%
same,Population Pyknosed Nuclei (%),HEK-293T; [4],10% and 11%
same,Population Tubulin-Different-Phenotype (%),HEK-293T; [4],52% and 51%
same,Total Cell Count,HEK-293T; [4],677 and 686
same,Population Apoptotic (%),HEK-293T; [5],53% and 62%
same,Population Fragmented Nuclei (%),HEK-293T; [5],2% and 4%
same,Population Healthy Nuclei (%),HEK-293T; [5],83% and 81%
same,Population Hoechst High Intensity Objects (%),HEK-293T; [5],10% and 11%
same,Population Membrane Permeable-Phenotype (%),HEK-293T; [5],6% and 5%
same,Population Mitochondria Different-Phenotype (%),HEK-293T; [5],37% and 38%
same,Population Mitotic Cells (%),HEK-293T; [5],46% and 37%
same,Population Normal (%),HEK-293T; [5],89% and 88%
same,Population Pyknosed Nuclei (%),HEK-293T; [5],13% and 14%
same,Population Tubulin-Different-Phenotype (%),HEK-293T; [5],88% and 93%
same,Total Cell Count,HEK-293T; [5],504 and 530
same,Population Apoptotic (%),HEK-293T; [6],30% and 31%
same,Population Fragmented Nuclei (%),HEK-293T; [6],5% and 3%
same,Population Healthy Nuclei (%),HEK-293T; [6],87% and 88%
same,Population Hoechst High Intensity Objects (%),HEK-293T; [6],6% and 7%
same,Population Membrane Permeable-Phenotype (%),HEK-293T; [6],4% and 1%
same,Population Mitochondria Different-Phenotype (%),HEK-293T; [6],8% and 5%
same,Population Mitotic Cells (%),HEK-293T; [6],69% and 68%
same,Population Normal (%),HEK-293T; [6],93% and 92%
same,Population Pyknosed Nuclei (%),HEK-293T; [6],6% and 8%
same,Population Tubulin-Different-Phenotype (%),HEK-293T; [6],35% and 36%
same,Total Cell Count,HEK-293T; [6],1123 and 936
same,Population Apoptotic (%),HEK-293T; [1],55% and 74%
same,Population Fragmented Nuclei (%),HEK-293T; [1],6% and 5%
same,Population Healthy Nuclei (%),HEK-293T; [1],79% and 80%
same,Population Hoechst High Intensity Objects (%),HEK-293T; [1],9% and 11%
same,Population Membrane Permeable-Phenotype (%),HEK-293T; [1],3% and 4%
same,Population Mitochondria Different-Phenotype (%),HEK-293T; [1],27% and 38%
same,Population Mitotic Cells (%),HEK-293T; [1],44% and 25%
same,Population Normal (%),HEK-293T; [1],90% and 88%
same,Population Pyknosed Nuclei (%),HEK-293T; [1],13% and 14%
same,Population Tubulin-Different-Phenotype (%),HEK-293T; [1],81% and 89%
same,Total Cell Count,HEK-293T; [1],660 and 604
same,Population Apoptotic (%),HEK-293T; [2],28% and 24%
same,Population Fragmented Nuclei (%),HEK-293T; [2],12% and 9%
same,Population Healthy Nuclei (%),HEK-293T; [2],84% and 87%
same,Population Hoechst High Intensity Objects (%),HEK-293T; [2],9%
same,Population Membrane Permeable-Phenotype (%),HEK-293T; [2],4% and 3%
same,Population Mitochondria Different-Phenotype (%),HEK-293T; [2],0% and 1%
same,Population Mitotic Cells (%),HEK-293T; [2],72% and 75%
same,Population Normal (%),HEK-293T; [2],90%
same,Population Pyknosed Nuclei (%),HEK-293T; [2],2% and 3%
same,Population Tubulin-Different-Phenotype (%),HEK-293T; [2],12% and 19%
same,Total Cell Count,HEK-293T; [2],2887 and 2005
same,Population Apoptotic (%),HEK-293T; [3],46% and 56%
same,Population Fragmented Nuclei (%),HEK-293T; [3],11% and 8%
same,Population Healthy Nuclei (%),HEK-293T; [3],83% and 85%
same,Population Hoechst High Intensity Objects (%),HEK-293T; [3],11%
same,Population Membrane Permeable-Phenotype (%),HEK-293T; [3],5% and 4%
same,Population Mitochondria Different-Phenotype (%),HEK-293T; [3],10% and 22%
same,Population Mitotic Cells (%),HEK-293T; [3],53% and 43%
same,Population Normal (%),HEK-293T; [3],88%
same,Population Pyknosed Nuclei (%),HEK-293T; [3],5% and 6%
same,Population Tubulin-Different-Phenotype (%),HEK-293T; [3],64% and 85%
same,Total Cell Count,HEK-293T; [3],1119 and 790
